According to ChEMBL document CHEMBL4619808, “Tailoring the Physicochemical Properties of Antimicrobial Peptides onto a Thiazole-Based γ-Peptide Foldamer” (J Med Chem, 2020):
Values after ≈ are worked out from the molar mass of the structure shown. Active and inactive are the calls of the source. The calls are words filed in the database; no cut-off is given here.

Assays:
Escherichia coli [1] = test: Antimicrobial activity against Escherichia coli ATCC 8739 assessed as reduction in viable bacterial cell count at 1 times MIC incubated up to 120 mins by time kill assay relative to control; type: functional
Bacillus subtilis [2] = test: Microbicidal activity against Bacillus subtilis ATCC 6633 assessed as inhibition of colony growth incubated for 24 hrs followed by replating and further incubated for 24 hrs; type: functional; conditions: ATCC 6633, 24 h
Enterococcus faecalis [3] = test: Antimicrobial activity against Enterococcus faecalis ATCC 29121 assessed as inhibition of microbial growth incubated for 24 hrs; type: functional; conditions: ATCC 29121, 24 h
In short: (§1)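 Broth microdilution. Strains grown overnight on TSA at 37°C, suspended to 10⁸ CFU/mL in Tryptone-Sel, then diluted to 10⁶ CFU/mL in double-strength Mueller-Hinton broth. Two-fold serial dilutions in sterile water (pH 7.4–7.7) mixed 1:1 with inoculum. Incubation 24 h at 37°C. MIC is the lowest concentration inhibiting growth. Duplicate wells, three independent experiments.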

Escherichia coli [4] = test: Antimicrobial activity against Escherichia coli ATCC 8739 assessed as inhibition of microbial growth incubated for 24 hrs; type: functional; conditions: ATCC 8739, 24 h; in short: as §1
Enterococcus faecalis [5] = test: Microbicidal activity against Enterococcus faecalis ATCC 29121 assessed as inhibition of colony growth incubated for 24 hrs followed by replating and further incubated for 24 hrs; type: functional; conditions: ATCC 29121, 24 h
Pseudomonas aeruginosa [6] = test: Antimicrobial activity against Pseudomonas aeruginosa ATCC 9027 assessed as inhibition of microbial growth incubated for 24 hrs; type: functional; conditions: ATCC 9027, 24 h; in short: as §1
Staphylococcus aureus [7] = test: Antimicrobial activity against Staphylococcus aureus ATCC 6538 assessed as inhibition of microbial growth incubated for 24 hrs; type: functional; conditions: ATCC 6538, 24 h; in short: as §1
Candida albicans [8] = test: Antimicrobial activity against Candida albicans ATCC 10231 assessed as inhibition of microbial growth incubated for 48 hrs; type: functional; conditions: ATCC 10231, 48 h
In short: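 C. albicans grown 48 h on Sabouraud at 20–25°C, suspended to 10⁸ CFU/mL, then diluted to 10⁶ CFU/mL in double-strength Mueller-Hinton broth. Two-fold serial dilutions in water (pH 7.4–7.7) mixed 1:1 with inoculum. Incubation 48 h at 25°C. MIC is the lowest concentration inhibiting growth. Duplicate wells, three independent experiments.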

Escherichia coli [9] = test: Antimicrobial activity against Escherichia coli ATCC 8739 assessed as inhibition of microbial growth measured after 8 passes in presence of sublethal compound concentration concentrations; type: functional
Escherichia coli [10] = test: Microbicidal activity against Escherichia coli ATCC 8739 assessed as inhibition of colony growth incubated for 24 hrs followed by replating and further incubated for 24 hrs; type: functional; conditions: ATCC 8739, 24 h
Bacillus subtilis [11] = test: Antimicrobial activity against Bacillus subtilis ATCC 6633 assessed as inhibition of microbial growth incubated for 24 hrs; type: functional; conditions: ATCC 6633, 24 h; in short: as §1
Staphylococcus aureus [12] = test: Microbicidal activity against Staphylococcus aureus ATCC 6538 assessed as inhibition of colony growth incubated for 24 hrs followed by replating and further incubated for 24 hrs; type: functional; conditions: ATCC 6538, 24 h
Escherichia coli [13] = test: Antimicrobial activity against Escherichia coli ATCC 8739 assessed as induction of spherical elements around bacteria at 1 to 8 times MIC incubated for 60 mins by surface electron microscopy; type: functional, organism-based
Escherichia coli [14] = test: Antimicrobial activity against Escherichia coli ATCC 8739 assessed as reduction in viable bacterial cell count at 8 times MIC incubated up to 120 mins by time kill assay relative to control; type: functional
Escherichia coli [15] = test: Antimicrobial activity against Escherichia coli ATCC 8739 assessed as reduction in viable bacterial cell count at 4 to 8 times MIC incubated for 40 to 60 mins by time kill assay relative to control; type: functional, organism-based
Candida albicans [16] = test: Microbicidal activity against Candida albicans ATCC 10231 assessed as inhibition of colony growth incubated for 48 hrs followed by replating and further incubated for 48 hrs; type: functional; conditions: ATCC 10231, 48 h
Escherichia coli [17] = test: Antimicrobial activity against Escherichia coli ATCC 8739 assessed as induction of blisters and protruding vesicles on cell surface at 1 to 8 times MIC incubated for 60 mins by surface electron microscopy; type: functional, organism-based
Escherichia coli [18] = test: Antimicrobial activity against Escherichia coli ATCC 8739 assessed as increase in region of cellular aggregation at 1 to 8 times MIC incubated for 60 mins by surface electron microscopy; type: functional, organism-based
[19] = Hemolytic activity in human RBC assessed as induction of hemolysis incubated for 1 hr; type: cell-based, Erythrocyte; conditions: red blood cells (erythrocytes), read-out: HD50
In short: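 Human RBCs washed in PBS and used at 5% packed cell volume, mixed 1:1 with two-fold serial dilutions in PBS (pH 7.4–7.7). Incubation 1 h at 37°C, then centrifugation at 1500g for 10 min at 5°C. Supernatant absorbance read at 490 nm against PBS (0%) and 1% SDS/Tris (100%) controls. HC50 from three independent experiments, double duplicate.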

Escherichia coli [20] = test: Induction of membrane depolarization in Escherichia coli ATCC 8739 incubated for 2 hrs by [DiSC3(5)] probe based fluorescence assay; type: functional, organism-based
In short: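 E. coli ATCC8739 grown 2 h at 37°C in Mueller-Hinton broth, washed and resuspended in 20 mM glucose/5 mM HEPES pH 7.2 to OD600 0.05. DiSC3(5) added at 0.6 µM final and preincubated at 37°C until fluorescence stabilized. Compound added at 0.19–12.5 µM final; fluorescence (ex 620, em 670 nm) followed over 30 min. Duplicate, three independent experiments.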

Escherichia coli [21] = test: Antimicrobial activity against Escherichia coli ATCC 8739 assessed as effect on bacterial morphology by measuring bacterial length at 1 to 8 times MIC incubated for 60 mins by surface electron microscopy (reference value: 2 micrometer); type: functional
Pseudomonas aeruginosa [22] = test: Microbicidal activity against Pseudomonas aeruginosa ATCC 9027 assessed as inhibition of colony growth incubated for 24 hrs followed by replating and further incubated for 24 hrs; type: functional; conditions: ATCC 9027, 24 h

CC(=O)N[C@@H](CCCNC(=N)N)c1nc(C)sc1C(=O)N[C@@H](C)c1nc(CCCNC(=N)N)sc1C(=O)N[C@@H](C)c1nc(C)sc1C(=O)N[C@@H](CCCNC(=N)N)c1nc(C)sc1C(=O)N[C@@H](C)c1nc(CCCNC(=N)N)sc1C(=O)N[C@@H](C)c1nc(C)sc1C(=O)N[C@@H](CCCNC(=N)N)c1nc(C)sc1C(=O)N[C@@H](C)c1nc(CCCNC(=N)N)sc1C(=O)N[C@@H](C)c1nc(C)sc1C(=O)N[C@@H](CCCNC(=N)N)c1nc(C)sc1C(=O)N[C@@H](C)c1nc(CCCNC(=N)N)sc1C(=O)N[C@@H](C)c1nc(C)sc1C(N)=O
Activity (Escherichia coli [1]): 0.95 log10CFU/ml | MBC (Bacillus subtilis [2]): 0.8 µM (≈ 2.21 µg/mL) | MIC (Enterococcus faecalis [3]): 20.8 µM | MIC (Escherichia coli [4]): 1.8 µM | MBC (Enterococcus faecalis [5]): 25 µM (≈ 69 µg/mL) | MIC (Pseudomonas aeruginosa [6]): 4.2 µM | MIC (Staphylococcus aureus [7]): 3.1 µM | MIC (Candida albicans [8]): 6.2 µM | MIC (Escherichia coli [9]): Active | MBC (Escherichia coli [10]): 2.3 µM (≈ 6.34 µg/mL) | MIC (Bacillus subtilis [11]): 0.6 µM | MBC (Staphylococcus aureus [12]): 7.8 µM (≈ 21.5 µg/mL) | Activity (Escherichia coli [13]): Dose-dependent effect | Activity (Escherichia coli [14]): 4.73 log10CFU/ml | Activity (Escherichia coli [15]): Active | MBC (Candida albicans [16]): 6.2 µM (≈ 17.1 µg/mL) | Activity (Escherichia coli [17]): Active | Activity (Escherichia coli [18]): Active | HC50 at 1 h [19]: > 100 µM | Activity (Escherichia coli [20]): Dose-dependent effect | Activity (Escherichia coli [21]): 1.3 um | MBC (Pseudomonas aeruginosa [22]): 4.7 µM (≈ 13 µg/mL)
